The record followed here is the array DNA melting data of Ke et al. (doi:10.1101/2024.01.08.574731).

Data set [1] can be described thus: folding enthalpy; higher = less favourable; fluorescence melt of hairpins on a sequencing array, two-state fit. Conditions: sodium 0.088 M. The gist of the method:
(§1)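 To match UV melts, fitted temperatures were raised by 9.35 °C. These fits were bootstrapped two-state models that gave melting temperature and folding enthalpy, combined by inverse variance over four replicates. The input was normalised Cy3 fluorescence of library hairpins with annealed Cy3 and quencher oligos on a sequenced MiSeq flow cell, imaged in 50 mM Na-HEPES pH 8.0, 25 mM NaCl in 2.5 °C steps up to 60 °C.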

Data set [2] can be described thus: melting temperature; fluorescence melt of hairpins on a sequencing array, two-state fit, raised by 9.35 °C to match UV melts. The note with it: sodium 0.088 M. The gist of the method:
as §1

For the sequence GAAATCCCGAAAGGGTTC (((..(((....)))))), the folding enthalpy in data set [1] was -9.79 kcal/mol. Besides, in data set [2], the Tm came out at 26.2 °C.

For GAAATCCGAAAGGATTC (((.(((....)))))), the folding enthalpy in data set [1] was -11.2 kcal/mol. In data set [2], the Tm worked out at 46.4 °C.

With GAAATCGGAAACGATCTC ((.((((....)))).)), in data set [1], the folding enthalpy was -17.4 kcal/mol. For the same sequence, the Tm in data set [2] is 29.3 °C.

Take GAACAACGAAAGTTATTC (((.(((....))).))): the folding enthalpy in data set [1] is -18.4 kcal/mol. Also, in data set [2], the Tm was 30.1 °C.

As for GAACAACGAAAGTTTTC (((.(((....)))))), the folding enthalpy in data set [1] was -11.8 kcal/mol. In addition, the Tm in data set [2] was 28.2 °C.

Turning to GAACAAGGAAACCTGTTC (((((.(....).))))), the folding enthalpy in data set [1] is -25.7 kcal/mol. Moreover, the Tm in data set [2] amounted to 37.3 °C.

For the sequence GAACACACGAAAGTGTTC (((..(((....)))))), the folding enthalpy in data set [1] was -20.5 kcal/mol. Moreover, the Tm in data set [2] was 46.2 °C.

Turning to GAACACGAAAGTGAGTTC ((((((....)))..))), the folding enthalpy in data set [1] is -16.4 kcal/mol. Further, the Tm in data set [2] came to 35.7 °C.

As to GAACACGAAAGTGGGTTC ((((((....)))..))), in data set [1], the folding enthalpy is -16.4 kcal/mol. Moreover, in data set [2], the Tm worked out at 37.1 °C.

On to GAACACGAAAGTGGTTTC ((((((....)))..))), for which, in data set [1], the folding enthalpy is -14 kcal/mol. For the same sequence, the Tm in data set [2] is 35.5 °C.

For GAACACGAAAGTGTTC ((((((....)))))), the folding enthalpy in data set [1] was -30.9 kcal/mol. For the same sequence, the Tm in data set [2] was determined as 69 °C.

In the case of GAACACGAAAGTGTTTC ((((((....))).))), the folding enthalpy in data set [1] was -12.4 kcal/mol. The Tm in data set [2] was 52.9 °C.

Take GAACAGCGAAAGCTATTC (((.(((....))).))): the folding enthalpy in data set [1] is -15.6 kcal/mol. For the same sequence, in data set [2], the Tm was found to be 34.7 °C.

As for GAACATGGAAACACGTTC ((((.((....)).)))), the folding enthalpy in data set [1] is -27.5 kcal/mol. Further, the Tm in data set [2] was 33 °C.

For GAACATGGAAACATGTCC (.(((((....))))).), the folding enthalpy in data set [1] was -15.4 kcal/mol. For the same sequence, the Tm in data set [2] turned out to be 35.8 °C.

With GAACATGGAAACATGTTC (((((((....))))))), in data set [1], the folding enthalpy is -43.3 kcal/mol. For the same sequence, the Tm in data set [2] came out at 56.2 °C.

GAACCAGAAATGGTTC ((((((....)))))): the folding enthalpy in data set [1] is -33.6 kcal/mol. Further, the Tm in data set [2] is 54.2 °C.

For GAACCAGGAAACTGGTTC (((((((....))))))), the folding enthalpy in data set [1] is -45.1 kcal/mol. In addition, in data set [2], the Tm was 62 °C.

As for GAACCCGAAAGGGATTTC ((((((....)))..))), the folding enthalpy in data set [1] is -11.1 kcal/mol. The Tm in data set [2] amounted to 29.5 °C.

For GAACCCGAAAGGGCGTTC ((((((....)))..))), in data set [1], the folding enthalpy is -11.9 kcal/mol. In addition, the Tm in data set [2] is 33.7 °C.

For the sequence GAACCCGAAAGGGCTTC ((((((....))).))), the folding enthalpy in data set [1] was -15 kcal/mol. Moreover, the Tm in data set [2] is 46.3 °C.

For GAACGCCCGAAAGGGTTC (((..(((....)))))), the folding enthalpy in data set [1] is -10.8 kcal/mol. The Tm in data set [2] came to 30.3 °C.

Turning to GAACGCGAAAGCGCTTTC ((((((....)))..))), in data set [1], the folding enthalpy was -8.13 kcal/mol. In data set [2], the Tm amounted to 29.7 °C.

GAACGCGAAAGCGGCTTC ((((((....)))..))): the folding enthalpy in data set [1] is -14.9 kcal/mol. Further, the Tm in data set [2] is 53.3 °C.

Regarding GAACGCGAAAGCGGTTC ((((((....))).))), the folding enthalpy in data set [1] was -14.3 kcal/mol. Moreover, in data set [2], the Tm came out at 57.3 °C.

As to GAACGCGAAAGCGTTTTC ((((((....)))..))), in data set [1], the folding enthalpy is -11.6 kcal/mol. Also, in data set [2], the Tm was 56.6 °C.

As to GAACGCGGAAACACGTTC (((((.(....).))))), the folding enthalpy in data set [1] is -45.6 kcal/mol. Moreover, the Tm in data set [2] stood at 48.1 °C.

Turning to GAACGGGGAAACCTGTTC ((((.((....)).)))), in data set [1], the folding enthalpy is -32.4 kcal/mol. In data set [2], the Tm is 49 °C.

Take GAACTCGGAAACGAGCTC ((.((((....)))).)): in data set [1], the folding enthalpy is -19 kcal/mol. The Tm in data set [2] was 42.2 °C.

Regarding GAACTCGGAAACGAGTCC (.(((((....))))).), in data set [1], the folding enthalpy is -14.6 kcal/mol. Also, the Tm in data set [2] turned out to be 43.4 °C.

As for GAACTCGGAAACGGGTTC ((((.((....)).)))), the folding enthalpy in data set [1] was -35.1 kcal/mol. Moreover, the Tm in data set [2] was found to be 50.4 °C.

GAACTGAAAAGTTC (((((....))))): the folding enthalpy in data set [1] is -24.3 kcal/mol. Moreover, the Tm in data set [2] was found to be 46.6 °C.

As to GAACTGGGAAACCGGTTC ((((.((....)).)))), the folding enthalpy in data set [1] was -39.6 kcal/mol. Further, the Tm in data set [2] worked out at 50.1 °C.

In the case of GAACTGGGAAACTGGTTC ((((..(....)..)))), in data set [1], the folding enthalpy was -25.8 kcal/mol. In addition, the Tm in data set [2] is 33.3 °C.

Turning to GAAGAACCGAAAGGTTTC (((..(((....)))))), in data set [1], the folding enthalpy was -11.5 kcal/mol. For the same sequence, the Tm in data set [2] was 33 °C.

Turning to GAAGAAGGAAACTCCTTC ((((.((....)).)))), in data set [1], the folding enthalpy was -19.2 kcal/mol. Also, the Tm in data set [2] stood at 30.7 °C.

For GAAGACGAAAGTCCTTTC ((((((....)))..))), the folding enthalpy in data set [1] is -11.6 kcal/mol. The Tm in data set [2] was 29.6 °C.
